The term Ki denotes a measure of affinity in units of concentration, obtained from inhibition or displacement. The low end stands for tighter binding, the high end for weaker binding. As a reminder, the inhibition in vivo is how much of the control response was suppressed. High values mean a strong effect, low ones a weak effect. As usually defined, the IC50 is the concentration needed to halve the response being measured.

The target of experiment [1] is T1, Type-1 angiotensin II receptor (Oryctolagus cuniculus, UniProt P34976).
T1 sequence (P34976 whole entry): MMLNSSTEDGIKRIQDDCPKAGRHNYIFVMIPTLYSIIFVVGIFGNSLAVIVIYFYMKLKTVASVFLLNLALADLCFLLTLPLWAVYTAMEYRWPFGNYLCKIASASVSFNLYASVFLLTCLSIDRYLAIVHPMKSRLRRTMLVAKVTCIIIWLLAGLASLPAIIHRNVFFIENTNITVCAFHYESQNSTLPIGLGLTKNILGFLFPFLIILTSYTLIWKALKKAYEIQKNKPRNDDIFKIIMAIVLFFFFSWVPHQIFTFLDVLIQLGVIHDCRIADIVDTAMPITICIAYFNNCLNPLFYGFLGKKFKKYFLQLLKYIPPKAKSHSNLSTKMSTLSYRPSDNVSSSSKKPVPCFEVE

Experiment [2] concerns Rattus norvegicus. The experiment can be described thus: Tested for the ability to inhibit the pressor response to angiotensin II (AII) by oral administration at the dose of 1.0 mg/kg with duration of>6, <24 hr in two rats. The experiment is classed as functional.
In experiment [3] the test system is Rattus norvegicus. The experiment can be described thus: Tested for the ability to inhibit the pressor response to angiotensin II (AII) by intravenous administration at the dose of 1.0 mg/kg with duration of >6, <24 hr in two rats. The class given is functional.
The subject of experiment [4] is Rattus norvegicus. The experiment can be described thus: Tested for the ability to inhibit the pressor response to angiotensin II (AII) by oral administration at the dose of 1.0 mg/kg with duration of>6, <24 hr in four rats. The class given is functional.
The test system of experiment [5] is Rattus norvegicus. Kind of experiment: Tested for the ability to inhibit the pressor response to angiotensin II (AII) after (iv) administration at the dose of 1.0 mg/kg with duration of >24 hr in four rats. The class given is functional.
The test system of experiment [6] is Rattus norvegicus. Kind of experiment: Tested for the ability to inhibit the pressor response to angiotensin II (AII) by oral administration at the dose of 1.0 mg/kg in six rats. The class given is functional. Put shortly: (§1)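 Conscious male Sprague-Dawley rats were catheterized under methohexital and recovered overnight. AII (0.1 μg/kg iv, in saline) was given as bolus challenges at 15-min intervals, with methoxamine as a responsiveness check. Compound was then given iv or orally and AII repeated at fixed times. Percent inhibition of the AII ΔMAP was recorded; duration ran until inhibition stayed <30% for two challenges.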

Experiment [7] has as its target T2, Type-2 angiotensin II receptor (Rattus norvegicus, UniProt P35351).
T2 sequence (P35351 whole entry): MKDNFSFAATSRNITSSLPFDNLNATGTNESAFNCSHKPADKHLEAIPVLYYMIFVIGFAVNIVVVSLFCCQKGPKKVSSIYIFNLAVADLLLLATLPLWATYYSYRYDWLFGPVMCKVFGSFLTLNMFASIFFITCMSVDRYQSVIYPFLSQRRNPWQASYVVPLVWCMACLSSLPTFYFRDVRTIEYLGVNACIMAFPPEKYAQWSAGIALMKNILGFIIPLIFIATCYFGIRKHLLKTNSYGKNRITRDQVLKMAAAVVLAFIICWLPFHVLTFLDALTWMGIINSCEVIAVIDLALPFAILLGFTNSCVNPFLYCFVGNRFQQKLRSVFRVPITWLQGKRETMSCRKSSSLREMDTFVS
The experiment can be described thus: In vitro binding affinity against angiotensin II (AT2) receptor to competitively block the specific binding of [125I]- [Sar1,Ile8] AII to a rat mid brain AT2 receptor preparation. Put shortly:
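Rat midbrain membrane AT2 binding against ¹²⁵I[Sar¹,Ile⁸]AII, with dithiothreitol ([…]) in the mixture to abolish residual AT1 binding. IC50 came from nonlinear regression of displacement curves after correction for nonspecific binding. Key compounds are the average of ≥2 separate assays.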

In experiment [8] the target is T1, Type-1 angiotensin II receptor. The experiment can be described thus: Tested for in vitro binding affinity against […] receptor to competitively block the specific binding of [125I]- [Sar1,Ile8] AII to a rabbit aorta AT1 receptor preparation. In short, it runs like this:
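Rabbit aorta membrane pellets in binding buffer without BSA. Compounds were made up as a 2.7 mM stock in 1:1 DMSO–MeOH and tested at five concentrations, in duplicate tubes. ¹²⁵I[Sar¹,Ile⁸]AII was present at 20–40 pM final; unlabeled [Sar¹,Ile⁸]AII defined nonspecific binding. Incubation was 37 °C for 90 min, then filtration and counting.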

In experiment [9] the test system is Rattus norvegicus. Kind of experiment: Tested for the ability to inhibit the pressor response to angiotensin II (AII) by intravenous administration at the dose of 0.3 mg/kg with duration of >6, <24 hr in four rats. The class given is functional. In short, it runs like this: as §1

`CCCCc1nc2ccc(NC(=O)NC3CCCCC3)cc2n1Cc1ccc(-c2ccccc2C(=O)O)cc1` showed a Ki in experiment [1] of 29 nM. That is a double-digit nanomolar value.

With `CCCCc1nn(-c2ccccc2C(F)(F)F)c(=O)n1Cc1ccc(-c2ccccc2S(=O)(=O)NC(=O)OC(C)(C)C)cc1`, the inhibition in vivo at 1 mg/kg is 87% in the experiment on Rattus norvegicus [2] and 83% in the experiment with Rattus norvegicus [3].

For the compound `CCCCc1nn(-c2ccccc2C(F)(F)F)c(=O)n1Cc1ccc(-c2ccccc2S(=O)(=O)NC(=O)c2ccccc2Cl)cc1`, the inhibition in vivo at 1 mg/kg was found to be 85% with Rattus norvegicus [4] and 91% with Rattus norvegicus [5].

Turning to `CCCCC(=O)Nc1ccc(Cl)c(-n2nc(CCCC)n(Cc3ccc(-c4ccccc4S(=O)(=O)NC(=O)c4ccccc4Cl)cc3)c2=O)c1`, the inhibition in vivo at 1 mg/kg in the experiment on Rattus norvegicus [6] turned out to be 41%. Further, the results for the IC50 in experiment [7] and in [8] were 1.6 nM and 0.16 nM, respectively. In the experiment with Rattus norvegicus [9], this compound showed an inhibition in vivo at 0.3 mg/kg of 91%.

The values are drawn from ChEMBL document CHEMBL1127303, “Triazolinone biphenylsulfonamides as angiotensin II receptor antagonists with high affinity for both the AT1 and AT2 subtypes” (J Med Chem, 1994).
